# Screening data as filed in PubChem BioAssay.
# Hits are enriched below; roughly 1.4% of the tested compounds scored in any of these assays.
# Furin inhibitor – human furin inhibition | purified furin, fluorogenic substrate cleavage | inhibition, % at 20 µM or 30 µM | P09958 | AID 463115 | actives 0.061% (n = 220,000); in the data active = inhibition above about 25%
# thrombin 1536 – blocks human thrombin protease activity | P00734 | alpha-thrombin, Boc-VPR-AMC fluorogenic substrate cleavage | inhibition, % at 5 µM | actives 0.26% (n = 220,000);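 active = inhibition at or above 40%; inactive = inhibition below 40%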;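 note: 0% = enzyme with no compound and 100% = wells without enzyme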
#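 Material: human alpha-thrombin protein. Incubation: reaction at ambient temperature. Technique: fluorescence of released AMC, ex 355 nm, em 460 nm. Control set: no-compound enzyme wells and no-enzyme blanks. Also added: Boc-VPR-AMC substrate, 15 µM final. Buffer or medium: pH 7.5 Tris (50 mM) with NaCl 150 mM, Tween 20 0.05%.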
# Calpain2 inh – inhibitors of pig calpain II; actives 0.37% (n = 220,000); inhibition, % at 16 µM; purified calpain II, fluorogenic peptide substrate, 30 min; AID 1236;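 active = inhibition above about 50%, limit read from the data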
# FXIIa inh 1536 – inhibitors of human coagulation factor XIIa; P00748; purified FXIIa, Boc-QGR-AMC fluorogenic substrate, 2 h; inhibition, % at 5 µM; actives 0.3% (n = 220,000); in the data active = inhibition above about 40%;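 note: 0% = enzyme with no compound and 100% = blank without enzyme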
# Target sequence (P00748 20-372 limits assumed): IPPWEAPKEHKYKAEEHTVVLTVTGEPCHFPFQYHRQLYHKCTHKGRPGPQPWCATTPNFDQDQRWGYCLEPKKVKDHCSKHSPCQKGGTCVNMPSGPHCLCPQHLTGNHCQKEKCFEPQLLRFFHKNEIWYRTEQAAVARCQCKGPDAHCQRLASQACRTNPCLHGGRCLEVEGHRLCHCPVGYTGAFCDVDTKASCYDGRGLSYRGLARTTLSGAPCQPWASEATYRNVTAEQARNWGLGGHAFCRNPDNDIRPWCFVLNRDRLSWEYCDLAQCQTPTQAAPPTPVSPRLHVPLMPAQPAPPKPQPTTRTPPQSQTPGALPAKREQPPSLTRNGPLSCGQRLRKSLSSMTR
# Target sequence (P00748 373-615 limits assumed): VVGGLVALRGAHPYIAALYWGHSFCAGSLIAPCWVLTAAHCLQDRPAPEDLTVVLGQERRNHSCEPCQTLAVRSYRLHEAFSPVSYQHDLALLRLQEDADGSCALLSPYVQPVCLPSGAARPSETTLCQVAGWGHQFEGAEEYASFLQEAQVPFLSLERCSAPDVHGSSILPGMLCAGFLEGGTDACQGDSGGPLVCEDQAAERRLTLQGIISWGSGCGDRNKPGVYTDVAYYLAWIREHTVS
# FXIa inh 1536 – inhibitors of human coagulation factor XIa; P03951; purified FXIa, Boc-Glu-Ala-Arg-AMC fluorogenic substrate; inhibition, % at 5 µM; actives 0.14% (n = 220,000); AID 798;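 active = inhibition of at least 40%; inactive = inhibition below 40%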;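 note: fluorescence of freed AMC excited at 355 nm; 0% = enzyme without compound and 100% = no enzyme blank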
# hK5 inh – kallikrein 5 (human) inhibition. Q9Y337. recombinant hK5, fluorogenic AMC substrate cleavage. inhibition, % at 5 µM. actives 0.59% (n = 210,000). AID 873;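 active = inhibition of 40% or more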;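 note: 0% = enzyme controls without compound and 100% = no-enzyme blanks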
# The depositor's hits bear a star; i = inactive; . = not tested or not shown.
SMILES,Furin inhibitor,thrombin 1536,Calpain2 inh,FXIIa inh 1536,FXIa inh 1536,hK5 inh
O=C(CN1C(=O)C2C3C=CC(C3)C2C1=O)NCc1ccc2c(c1)OCO2 (stereo not given),27*,1,-7,-7,-6,-10
CC1=C(C#N)C(=O)N(C2CCS(=O)(=O)C2)C(=O)/C1=C\c1ccc(C)o1 (stereo not given),-8,1,4,9,-3,-24
O=C(CN1C(=O)c2ccccc2C1=O)Nc1sc2c(c1C(=O)NCc1ccco1)CCCC2,29*,-5,-69,4,-1,-11
Cc1cc(C)c(S(=O)(=O)Nc2ccccc2C(=O)OCC(=O)NCc2ccccc2)c(C)c1,-20,-2,-191,8,-1,-1
CSc1nc(-c2ccccc2)nc(N2CCCC2)c1C(C)=O,-6,0,33,11,-2,-3
Cc1ccc2[nH]c(=O)c(N3CCOCC3)c(-c3ccccc3)c2c1,-11,16,-47,2,12,47*
CC1(C)CC(=O)C(C=Nc2ccncc2)=C(O)C1,-8,.,.,.,.,.
COc1ccc(CC(=O)n2nc(-c3ccccc3)nc2NCc2ccco2)cc1,-14,93*,-54,13,6,-19
COc1cccc(CNc2ccc(S(N)(=O)=O)cc2)c1OC,-22,18,5,107*,6,31
N#Cc1nc(COc2ccccc2)oc1N1CCN(c2cccc(Cl)c2)CC1,-16,-8,56*,-5,-6,2
O=[N+]([O-])c1cccc(N/N=C/c2cccc(O)c2O)c1,-4,-7,-94,18,5,-8
CCC(C)NC(=O)CSc1ncnc2sccc12 (stereo not given),-11,26,19,40*,31,18
COc1ccc(/C=N/OCC(=O)Nc2ccc3c(c2)OCO3)c(OC)c1,-14,-1,56*,14,5,2
CCCN(CCC)CC(C)(C)NS(=O)(=O)c1ccc(Cl)cc1,-4,-3,4,2,1,-1
Cc1ccc(C(=O)N/N=C(/CC(=O)c2cccs2)C(F)(F)F)cc1,-29,11,-27,24,27,2
COCCn1c(N)c(C(=S)NC(=O)c2cccs2)c(=O)[nH]c1=O,9,1,19,35,18,90*
CCCCc1c(C)nc2ccc(Br)cc2c1SCCC#N,-6,99*,-27,7,10,47*
CCOc1ccc(NC(=O)CSC2=NCCN2)cc1,-14,5,20,13,10,47*
COc1ccc(NS(=O)(=O)c2ccc(NS(=O)(=O)c3ccc(C)cc3)cc2)nn1,-18,4,9,2,0,65*
COc1ccc(NC(=O)C(CC(C)C)NC(=O)C2CCC(C)CC2)c(OC)c1 (stereo not given),-13,4,-1,8,0,2
COc1cccc(Nc2ccccc2C(=O)O)c1,-1,7,8,13,5,-4
O=C1OC(c2ccccc2)C2(CCCC2)C(=O)C12CCCC2 (stereo not given),-15,-2,-14,-2,2,6
Cc1c(NS(=O)(=O)c2ccc(Cl)c(C(=O)OCC(=O)NCc3ccco3)c2)c(=O)n(-c2ccccc2)n1C,-6,46*,26,17,19,24
OCC(O)CN1CCCC1 (stereo not given),-14,-8,12,5,-1,-2
O=C(NCc1ccco1)C1CC(c2ccccc2C(F)(F)F)=NO1 (stereo not given),5,21,-16,21,72*,19
SMILES,Furin inhibitor,thrombin 1536,Calpain2 inh,FXIIa inh 1536,FXIa inh 1536,hK5 inh
Cc1ccc(NCc2cccnc2)c(Br)c1,-16,13,23,19,13,47*
O=C(O)/C=C/c1cn(Cc2ccccc2Cl)nc1-c1ccccc1,-8,-6,23,0,-5,-4
CN(Cc1ccon1)Cc1cn(C)nc1-c1cccc(Cl)c1,7,23,15,23,31,58*
CCN(CC)c1ccc(/C=N/NC(=O)c2cccc(S(=O)(=O)N3CCOCC3)c2)cc1,-10,-14,-153,3,5,-14
CN(c1ccccc1)P(=O)(N(C)c1ccccc1)N(C)c1ccccc1,-10,-8,0,3,-5,0
CN1CCN(CCCNC(=O)C2CC(=O)N(C3CCCCC3)C2)CC1 (stereo not given),-23,-7,25,2,3,-28
O=C(Nc1ccccc1Cl)C1CC(=O)N(c2ccccc2)C1 (stereo not given),-12,5,11,41*,16,25
CCn1c(C)nc2cc(C(=O)N/N=C(\C)c3ccc(OC)cc3O)ccc21,10,58*,0,36,43*,30
Cc1ccsc1C(=O)NNC(=O)C1CC=CCC1C(=O)O (stereo not given),-5,23,13,12,11,55*
COc1c(C)cc(C(=O)C2CCCN(C(=O)c3ccc4cc[nH]c4c3)C2)cc1C (stereo not given),-22,2,-5,5,-3,.
CC1CCc2c(sc(NC(=O)COC(=O)C3CCCO3)c2C#N)C1 (stereo not given),-9,45*,22,24,26,24
Cc1csc(NC(=O)C(CC(C)C)NS(=O)(=O)c2ccc3c(c2)oc(=O)n3C)n1 (stereo not given),-30,8,27,107*,7,55*
Cc1ccc(-n2c(C)cc(/C=N/NC(=O)CN(c3ccc(C)cc3C)S(C)(=O)=O)c2C)cc1,-11,27,-232,30,22,42*
Cn1ncc(Br)c1N1C(=O)CCC1=O,-23,-4,7,0,-8,-12
Cc1cc2ncn(S(=O)(=O)N3CCCCC3)c2cc1C,-19,0,25,12,-1,4
C=C(C)CNC(=S)Nc1cccc(N)n1,0,11,18,20,48*,41*
CC(C)CC(=O)Nc1ccccc1N1CCCC1,-9,20,18,26,-4,72*
O=C(c1ccc(N2CCCC2=O)cc1)N1CCCCCC1,-20,-7,84*,57*,32,-12
CCOC(=O)CC1C(=O)NCCN1Cc1cccc(C(F)(F)F)c1 (stereo not given),-26,-7,10,-4,-8,40*
Cc1cc(=O)n2cccc(O)c2n1,-15,-4,i,4,-1,-5
CC(=O)Nc1ccc(NC(=O)CSc2ncnn2-c2ccccc2)cc1,-14,2,28,43*,1,-3
O=C(C[n+]1cccc(CO)c1)Nc1nc2ccccc2s1,-22,1,-30,1,-5,-11
